Measurements reported in ChEMBL document CHEMBL1122897, “Tetracyclic pyridazines as potential psychopharmacological agents” (J Med Chem, 1985).

Columns and labels:
Format in all cases: functional
Mus musculus [1] = assay: Ability to inhibit the uptake of Serotonin into mouse cortical slices 1 hour after intraperitoneal injection ex vivo; details: ip
Summary of the method: (§1)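 Ex vivo: white mice (18–22 g), four per dose, given test drug intraperitoneally; 1 h later cerebral cortical plus striatal slices incubated 5 min with 0.2 nmol [3H]NE and 0.2 nmol [14C]-5-HT, pargyline, glucose in Krebs-Henseleit buffer pH 7.4 under O2/6.5% CO2. Dual-channel scintillation counting of dissolved slices; active uptake defined as cocaine (3 × 10^-4 M)-inhibitable.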

Mus musculus [2] = species: Mus musculus; assay: (§2) In vitro activity for the ability to inhibit the uptake of Norepinephrine into mouse cortical slices.
Summary of the method: (§3)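 Slices (60 mg cortical, 20 mg striatal) from untreated white mice (18–22 g) incubated with test compound, 0.2 nmol [3H]NE and 0.2 nmol [14C]-5-HT simultaneously, 0.48 μmol pargyline, 11 μmol glucose in 2.0 mL Krebs-Henseleit pH 7.4, 5 min under O2 with 6.5% CO2. 3H and 14C counted separately by liquid scintillation; active uptake = portion blocked by 3 × 10^-4 M cocaine.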

Mus musculus [3] = species: Mus musculus; assay: (§4) In vitro activity for the ability to inhibit the uptake of Serotonin into mouse cortical slices.; summary of the method: as §3
Mus musculus [4] = assay: Ability to inhibit the uptake of Norepinephrine into mouse cortical slices 1 hour after intraperitoneal injection ex vivo at a dose of 102; summary of the method: as §1
Mus musculus [5] = species: Mus musculus; assay: In vitro activity for the ability to inhibit the uptake of Serotonin into mouse cortical slices; value ranges from 0.3-1.0; summary of the method: as §3
Mus musculus [6] = assay: Ability to inhibit the uptake of Serotonin into mouse cortical slices 1 hour after intraperitoneal injection ex vivo at concentration of 102 uM/Kg; summary of the method: as §1
Mus musculus [7] = species: Mus musculus; assay: In vitro activity for the ability to inhibit the uptake of Norepinephrine into mouse cortical slices at a dose of >25; summary of the method: as §3
Mus musculus [8] = species: Mus musculus; assay: In vitro activity for the ability to inhibit the uptake of Serotonin into mouse cortical slices at a dose of 27; summary of the method: as §3
Mus musculus [9] = assay: Ability to inhibit the uptake of Serotonin into mouse cortical slices 1 hour after intraperitoneal injection ex vivo at a dose > 106; summary of the method: as §1
Mus musculus [10] = assay: Ability to inhibit the uptake of Norepinephrine into mouse cortical slices 1 hour after intraperitoneal injection ex vivo at a dose of >106; summary of the method: as §1
Mus musculus [11] = species: Mus musculus; assay: In vitro activity for the ability to inhibit the uptake of Norepinephrine into mouse cortical slices Value ranges from […]; summary of the method: as §3
Mus musculus [12] = assay: Ability to inhibit the uptake of Serotonin into mouse cortical slices 1 hour after intraperitoneal injection ex vivo at a dose of >128; summary of the method: as §1
Mus musculus [13] = assay: Ability to inhibit the uptake of Norepinephrine into mouse cortical slices 1 hour after intraperitoneal injection ex vivo at a dose of >128; summary of the method: as §1
Mus musculus [14] = species: Mus musculus; assay: In vitro activity for the ability to inhibit the uptake of Serotonin into mouse cortical slices; value ranges from 2.6-6.7; summary of the method: as §3
Mus musculus [15] = species: Mus musculus; assay: In vitro activity for the ability to inhibit the uptake of Norepinephrine into mouse cortical slices; value ranges from 2.2-5.5; summary of the method: as §3
Mus musculus [16] = species: Mus musculus; assay: In vitro activity for the ability to inhibit the uptake of Norepinephrine into mouse cortical slices; value ranges from 2.3-7.0; summary of the method: as §3
Mus musculus [17] = assay: Ability to inhibit the uptake of Serotonin into mouse cortical slices 1 hour after intraperitoneal injection ex vivo at a dose of >117; summary of the method: as §1
Mus musculus [18] = species: Mus musculus; assay: In vitro activity for the ability to inhibit the uptake of Serotonin into mouse cortical slices; value ranges from […]; summary of the method: as §3
Mus musculus [19] = assay: Ability to inhibit the uptake of Norepinephrine into mouse cortical slices 1 hour after intraperitoneal injection ex vivo at a dose of >117; summary of the method: as §1
Mus musculus [20] = assay: Ability to inhibit the uptake of Norepinephrine into mouse cortical slices 1 hour after intraperitoneal injection ex vivo; details: ip
Mus musculus [21] = species: Mus musculus; assay: as §2; details: read-out: ED50 (the source's name)
Summary of the method: (§5)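 Slices from untreated white mice (18–22 g), four animals per dose: 60 mg cortical plus 20 mg striatal, with test compound in the bath. Simultaneous uptake of [3H]NE and [14C]-5-HT (0.2 nmol each), with 0.48 μmol pargyline and 11 μmol glucose in 2.0 mL Krebs-Henseleit buffer, pH 7.4. Incubation 5 min under O2/6.5% CO2. Separate 3H and 14C channels; active uptake is the portion inhibited by 3 × 10^-4 M cocaine.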

Mus musculus [22] = species: Mus musculus; assay: as §4; details: read-out: ED50 (the source's name); summary of the method: as §5
Mus musculus [23] = species: Mus musculus; assay: In vitro activity for the ability to inhibit the uptake of Norepinephrine into mouse cortical slices; value ranges from 1.1-4.4; summary of the method: as §3
Mus musculus [24] = assay: Ability to inhibit the uptake of Serotonin into mouse cortical slices 1 hour after intraperitoneal injection ex vivo value ranges from 27-224; details: ip; summary of the method: as §1
Mus musculus [25] = species: Mus musculus; assay: In vitro activity for the ability to inhibit the uptake of Serotonin into mouse cortical slices; value ranges from 0.8-3.0; summary of the method: as §3
Mus musculus [26] = assay: Ability to inhibit the uptake of Norepinephrine into mouse cortical slices 1 hour after intraperitoneal injection ex vivo; value ranges from […]; details: ip; summary of the method: as §1
Mus musculus [27] = assay: Ability to inhibit the uptake of Norepinephrine into mouse cortical slices 1 hour after intraperitoneal injection ex vivo; value ranges from 11-23; details: ip; summary of the method: as §1
Mus musculus [28] = species: Mus musculus; assay: In vitro activity for the ability to inhibit the uptake of Norepinephrine into mouse cortical slices; value ranges from 0.2-1.0; summary of the method: as §3
Mus musculus [29] = species: Mus musculus; assay: In vitro activity for the ability to inhibit the uptake of Serotonin into mouse cortical slices; value ranges from 2.0-6.4; summary of the method: as §3

For `CNCCCN1c2ccccc2CCc2ccccc21` [DESIPRAMINE], the ED50 (Mus musculus [1]) was > 132 µmol/kg, the EC50 (Mus musculus [2]) was 0.07 µM and the EC50 (Mus musculus [3]) was 12 µM.
With `CN(C)CC/C=C(\c1cccc(Cl)c1)c1ccccc1N` the Inhibition (Mus musculus [4]) was 33%, the EC50 (Mus musculus [5]) was 0.5 µM and the Inhibition (Mus musculus [6]) was 55%. The Inhibition (Mus musculus [7]) was 37%.
`CN(C)CCc1nnc2cccc3c2c1-c1ccccc1CC3` was tested, and the Inhibition (Mus musculus [8]) was 46%, the Inhibition (Mus musculus [9]) was 11% and the Inhibition (Mus musculus [10]) was 13%. The EC50 (Mus musculus [11]) was 6.6 µM.
In the case of `CN(C)CCc1nnc2ccccc2c1-c1cccc(Cl)c1`, the Inhibition (Mus musculus [12]) is reported as 42%, the Inhibition (Mus musculus [13]) is reported as 49% and the EC50 (Mus musculus [14]) is reported as 4.2 µM. The EC50 (Mus musculus [15]) was 3.5 µM.
In the case of `CN(C)CCc1nnc2cccc3c2c1-c1cc(Cl)ccc1S3`, the EC50 (Mus musculus [16]) is reported as 3.8 µM, the Inhibition (Mus musculus [17]) is reported as 16% and the EC50 (Mus musculus [18]) is reported as 7.3 µM. The Inhibition (Mus musculus [19]) was 27%.
`CN(C)CCCN1c2ccccc2CCc2ccccc21` [IMIPRAMINE] gave an ED50 (Mus musculus [1]) of 126 µmol/kg, an EC50 (Mus musculus [2]) of 1.3 µM and an EC50 (Mus musculus [3]) of 0.3 µM. For the same compound, the ED50 (Mus musculus [20]) was 63 µmol/kg.
In the case of `CN(C)CCC=C1c2ccccc2CCc2ccccc21` [AMITRIPTYLINE], the EC50 (Mus musculus [21]) is reported as 5.4 µM, the ED50 (Mus musculus [1]) is reported as > 144 µmol/kg and the EC50 (Mus musculus [22]) is reported as 2.9 µM. For the same compound, the ED50 (Mus musculus [20]) was 144 µmol/kg.
`CN(C)CC/C=C1\c2ccccc2CCc2cccc(N)c21` gave an EC50 (Mus musculus [23]) of 2.2 µM, an ED50 (Mus musculus [24]) of 55 µmol/kg and an EC50 (Mus musculus [25]) of 1.6 µM. For the same compound, the ED50 (Mus musculus [26]) was 15 µmol/kg.
`CN(C)CC/C=C1\c2cc(Cl)ccc2Sc2cccc(N)c21` was tested, and the ED50 (Mus musculus [27]) was 16 µmol/kg, the ED50 (Mus musculus [1]) was > 99 µmol/kg and the EC50 (Mus musculus [28]) was 0.7 µM. The EC50 (Mus musculus [29]) was 3.5 µM.
